Laboratory results as given in article PMC6925336 (European journal of pharmaceutical sciences : official …, 2019).
Several values for one entry are separate records, joined by “and”; a condition that tells them apart may be missing. Equal entries are not always repeated.

Experiments:
[1] = adult patients, recommended phase II dosage of 105 mg/m^2; ref Hong et al., 2016; cited from earlier work
[2] = Plasma pharmacokinetic study, 10 mg/kg SQ, population model; format: in vivo, CD-1 nude mice bearing G3MB; details: for AUC: Model-derived AUCplasma, total plasma
Procedure, shortened: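 Nine female CD-1 nude mice carrying orthotopic mouse G3MB cells (enrolled at ~1×10^7 photons/sec) got 10 mg/kg SQ in 20% w/v Captisol. Population design: 2–3 samples per mouse up to 24 h, […]. Plasma assayed by LC-MS/MS. Fit with a two-compartment model with first-order absorption and linear elimination (apparent parameters); FOCE with interaction; log-normal inter-individual variability.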

[3] = Cerebral microdialysis, tumor ECF, mice bearing G3MB; format: in vivo, CD-1 nude mice bearing G3MB
Procedure, shortened: (§1)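 Female CD-1 nude mice, non-tumor-bearing (N=7) or with cortical G3MB implants enrolled at ~1×10^7 photons/sec (N=8). Stereotactic cortical guide cannula; 1 mm probe (38 kDa MWCO) perfused with Ringer's at 0.5 µl/min, 1 h equilibration. Single 10 mg/kg SQ dose. Hourly dialysate to 24 h; plasma at 0.25, 6.5 and 24 h. LC-MS/MS. Unbound ECF = dialysate/probe recovery. Population PK model gave per-mouse AUCs and ECF rate constants.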

[4] = Plasma pharmacokinetic study, 20 mg/kg IV, PK/PD model; format: in vivo, CD-1 nude mice bearing G3MB; details: plasma model re-estimated with 20 mg/kg IV data
Procedure, shortened: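 Nine female CD-1 nude mice with orthotopic G3MB (~1×10^7 photons/sec) got 20 mg/kg prexasertib mesylate IV in 20% w/v Captisol. Sparse sampling: 2–3 plasma samples per mouse to 24 h, LC-MS/MS.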

pCHK1 S345 = assay: Pharmacodynamic study, immunohistochemistry of G3MB tumor tissue: pCHK1 S345; format: in vivo, mice bearing G3MB
Procedure, shortened: (§2)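 G3MB-bearing mice (N=21), enrolled at ~1×10^7 photons/sec, were randomized to vehicle or one 20 mg/kg IV bolus. Brains were harvested pre-dose and at 1, 2, 6 and 24 h post-dose and fixed in paraformaldehyde. Immunohistochemistry was done for pCHK1 S345, γ-H2AX and cleaved caspase-3. Scanned slides were quantified as percent positive-staining cells.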

γ-H2AX = assay: Pharmacodynamic study, immunohistochemistry of G3MB tumor tissue: γ-H2AX; format: in vivo, mice bearing G3MB
Procedure, shortened: as §2

[5] = Cerebral microdialysis, brain ECF, non-tumor bearing; format: in vivo, CD-1 nude mice (non-tumor bearing); details: 10 mg/kg SQ
Procedure, shortened: as §1

[6] = Plasma protein binding by equilibrium dialysis; format: in vitro ADME, mouse
Procedure, shortened: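 Equilibrium dialysis. CD-1 mouse plasma (sodium heparin) was spiked at final 2–2000 ng/ml (eight levels), in triplicate, against blank Ringer's solution. Rotated at 37°C for 24 h, then both sides sampled. Fraction unbound = buffer-side concentration / plasma-side total concentration.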

cleaved caspase-3 = format: in vivo, mice bearing G3MB; details: 20 mg/kg IV single dose, at 24 hours post-dose; not statistically significant
Procedure, shortened: as §2

[7] = 10 mg/kg SQ, apparent parameter
[8] = 10 mg/kg SQ, ECF model, G3MB mice
[9] = PK/PD model, fixed based upon a sensitivity analysis

COc1cccc(OCCCN)c1-c1cc(Nc2cnc(C#N)cn2)n[nH]1 [prexasertib, 5-(5-[2-(3-Aminopropoxy)-6-methoxyphenyl]-1H-pyrazol-3-yl}amino)pyrazine-2-carbonitrile methanesulfonate hydrate]
Plasma exposure AUCplasma, 0−∞ (mean ±SD) [1]: 2410 ± 1229 ng·h/mL | CL, plasma (central) clearance, estimate (RSE%) [2, 7]: 5.64 (4.3%) l/h/kg | Q, tissue (peripheral) clearance, estimate (RSE%) [2, 7]: 0.58 (13%) l/h/kg | Vc, plasma (central) volume, estimate (RSE%) [2, 7]: 1.81 (18%) l/kg | Vp, tissue (peripheral) volume, estimate (RSE%) [2, 7]: 3.42 (8.0%) l/kg | ka, absorption rate constant, estimate (RSE%) ([2]; 10 mg/kg SQ, plasma population model): 1.07 (12%) h^−1 | half-life ([2]; female, CD-1 nude, mouse, plasma, subcutaneous, 10 mg/kg): 4.5 h | AUC ([2]; female, CD-1 nude, mouse, plasma, subcutaneous, 10 mg/kg, 0−∞ (mean ± SD), 10 mg/kg SQ): 1820 ± 462 ng·h/mL | AUC ([2]; female, CD-1 nude, mouse, plasma, subcutaneous, 10 mg/kg, 0−∞, range, 10 mg/kg SQ): 1460 to 2880 ng·h/mL | kb45, peripheral rate constant, estimate (RSE%) [3, 8]: 0.39 (24%) h^−1 | kb54, peripheral rate constant, estimate (RSE%) [3, 8]: 0.05 (41%) h^−1 | Time of maximum tumor ECF concentrations post-dose ([3]; 10 mg/kg SQ, mice bearing G3MB): 1 h | Unbound AUCECF (mean ± SD) ([3]; 10 mg/kg SQ, tumor ECF, tumor-bearing mice, at 24 hours post-dose): 47.3 ± 17 ng·h/mL | Kp uu ([3]; CD-1 nude, mouse, tumor ECF (microdialysate) / unbound plasma, subcutaneous, 10 mg/kg): 0.17 ± 0.08 | CL, plasma clearance, estimate (RSE%) [4]: 6.03 (8.0%) l/h/kg | Q, tissue (peripheral) clearance, estimate (RSE%) [4]: 0.807 (10%) l/h/kg | Vc, plasma volume, estimate (RSE%) [4]: 2.67 (13%) l/kg | Vp, tissue (peripheral) volume, estimate (RSE%) [4]: 3.79 (6.0%) l/kg | ka, absorption rate constant, estimate (RSE%) [4]: 1.16 (10%) h^−1 | Time of peak induction of pCHK1 S345 after the dose (pCHK1 S345; 20 mg/kg IV single dose): 2 hours | Time pCHK1 S345 stayed above baseline after the dose (pCHK1 S345; 20 mg/kg IV single dose): at least 6 hours | Peak in pCHK1 S345 nuclear staining (pCHK1 S345; 20 mg/kg IV single dose, at 2 hours): 2.2 fold | EC50 at 20 mg/kg (pCHK1 S345; Mus musculus, iv, read-out: pCHK1 S345 EC50, prexasertib ECF concentration for 50% stimulation of maximum function of kin, estimate (RSE%), PK/PD model, 20 mg/kg IV, tumor ECF, preliminary): 0.0102 µg/mL | pCHK1 S345 EC50, prexasertib ECF concentration for 50% stimulation of maximum function of kin, estimate (RSE%) (pCHK1 S345; PK/PD model, 20 mg/kg IV, tumor ECF, preliminary, 20 mg/kg): 10.15 (26.5%) ng/ml | pCHK1 S345 Emax, maximum extent of stimulation (pCHK1 S345; [9]): 2.0 (-) | Time of peak induction of γ-H2AX after the dose (γ-H2AX; 20 mg/kg IV single dose): 2 h | Time γ-H2AX was elevated above baseline (γ-H2AX; 20 mg/kg IV single dose): at least 6 hours | pH2Ax Emax, maximum extent of stimulation (γ-H2AX; [9]): 5.0 (-) | θNTB on CLef, proportional shift for NTB mice, estimate (RSE%) ([5]; ECF model): 2.20 (38%) | θNTB on CLin, proportional shift for NTB mice, estimate (RSE%) ([5]; ECF model): 0.93 (45%) | θNTB on kb45, proportional shift for NTB mice, estimate (RSE%) ([5]; ECF model): 5.90 (77%) | θNTB on kb54, proportional shift for NTB mice, estimate (RSE%) ([5]; ECF model): 17.9 (32%) | Time of maximum brain ECF concentrations post-dose ([5]; NTB mice): 1 h | AUCplasma of unbound prexasertib (mean ± SD) ([5]; NTB mice, at 24 hours post-dose, from total exposure and FU): 271 ± 23 ng·h/mL | Unbound AUCECF (mean ± SD) ([5]; brain ECF, NTB mice, at 24 hours post-dose): 24.8 ± 11.8 ng·h/mL and 24.8 ng·h/mL | Binding to the dialysis membrane of the Equilibrium Dialyzer plate [6]: negligibly bound | fraction unbound at 24 h ([6]; CD-1, mouse, plasma): 0.11 | Increase of cleaved caspase-3 (cleaved caspase-3): 1.4 fold
